Measured values: ChEMBL document CHEMBL1156704, “Angiotensin II--AT1 receptor antagonists: design, synthesis and evaluation of substituted carboxamido benzimidazole derivatives” (Eur J Med Chem, 2008)

Assays:
Rattus norvegicus [1] = test: Antihypertensive activity against desoxycortisone-induced hypertension in rat assessed as decrease in mean arterial blood pressure at 3 mg/kg, ip; type: functional, Artery; details: route intraperitoneal
How it was run: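 Hypertension induced in rats with desoxycortisone acetate 40 mg kg-1 s.c. Mean arterial blood pressure recorded through a carotid artery cannula connected to a pressure transducer. Test agents were given intraperitoneally. The dose-finding series used 0.1–30.0 mg kg-1, and the remaining agents were tested at 1.0, 3.0 and 10.0 mg kg-1.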

[2] = target: T1, Type-1 angiotensin II receptor A (Rattus norvegicus, UniProt P25095); test: (§1) Antagonist activity at AT1 receptor in rat aorta; type: functional, tissue-based; details: read-out: pA2 (converted)
T1 sequence (P25095 whole entry): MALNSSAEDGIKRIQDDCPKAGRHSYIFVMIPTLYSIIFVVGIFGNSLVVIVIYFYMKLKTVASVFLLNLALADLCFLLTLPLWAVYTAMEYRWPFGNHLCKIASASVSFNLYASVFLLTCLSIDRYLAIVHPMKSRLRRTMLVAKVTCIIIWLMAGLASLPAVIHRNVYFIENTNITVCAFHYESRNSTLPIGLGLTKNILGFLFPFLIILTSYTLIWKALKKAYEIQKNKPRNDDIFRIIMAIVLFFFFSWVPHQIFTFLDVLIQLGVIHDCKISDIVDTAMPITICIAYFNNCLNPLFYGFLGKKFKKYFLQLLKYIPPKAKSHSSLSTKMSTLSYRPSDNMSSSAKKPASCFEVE

[3] = target: T2, Type-1 angiotensin II receptor A (Rattus norvegicus) (UniProt P25095); test: as §1; type: functional, tissue-based
T2 sequence (whole entry): T1 sequence (P25095 whole entry)

Rattus norvegicus [4] = test: Antihypertensive activity against desoxycortisone-induced hypertension in rat assessed as decrease in mean arterial blood pressure at 5 mg/kg, ip; type: functional, Artery; details: route intraperitoneal

Structure (SMILES)	Activity (Rattus norvegicus [1])	Kb [2]	pA10 [3]	Activity (Rattus norvegicus [4])
CCCCc1nc2cc(N)ccc2n1Cc1ccc(-c2ccccc2C(=O)O)cc1	33.3 mmHg	15.8 nM	7	–
CCCCc1nc2cc(NC(=O)c3ccccc3Cl)ccc2n1Cc1ccc(-c2ccccc2C(=O)O)cc1	20.3 mmHg	316 nM	5.8	–
CCCCc1nc2cc(NC(=O)CCC)ccc2n1Cc1ccc(-c2ccccc2C(=O)O)cc1	26.4 mmHg	79.4 nM	4.4	–
CCCCC(=O)Nc1ccc2c(c1)nc(CCCC)n2Cc1ccc(-c2ccccc2C(=O)O)cc1	21.7 mmHg	398 nM	3.7	–
CCCCc1nc2cc(NC(=O)CC)ccc2n1Cc1ccc(-c2ccccc2C(=O)O)cc1	36.2 mmHg	20 nM	4.7	–
CCCCc1nc2cc(NC(=O)c3ccccc3)ccc2n1Cc1ccc(-c2ccccc2C(=O)O)cc1	19.8 mmHg	251 nM	6	–
CCCCc1nc2cc(NC(=O)c3ccc(Cl)cc3)ccc2n1Cc1ccc(-c2ccccc2C(=O)O)cc1	12 mmHg	631 nM	5.4	–
CCCCc1nc2cc(NC(C)=O)ccc2n1Cc1ccc(-c2ccccc2C(=O)O)cc1	33.5 mmHg	10 nM	5.9	–
CCOc1nc2cccc(C(=O)O)c2n1Cc1ccc(-c2ccccc2-c2nnn[nH]2)cc1	–	10 nM	7.1	31.8 mmHg
CCCCc1nc(Cl)c(CO)n1Cc1ccc(-c2ccccc2-c2nnn[nH]2)cc1 [LOSARTAN]	–	–	6.5	29.7 mmHg
